Measured values from ChEMBL document CHEMBL4229392, “An Efficient Buchwald-Hartwig/Reductive Cyclization for the Scaffold Diversification of Halogenated Phenazines: Potent Antibacterial Targeting, Biofilm Eradication, and Prodrug Exploration” (J Med Chem, 2018).
pIC50: −log10 of the molar value. Converted amounts (≈) assume the structure as drawn. The source made the active and inactive calls. No cut-off for these calls is given here.

Experiments:
Staphylococcus aureus [1] = assay: Induction of biofilm eradication of methicillin-resistant Staphylococcus aureus 2 after 24 hrs by calgary biofilm device method; type: functional
Outline: (§1)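 Calgary device: biofilms established 24 h at 37 °C from mid-log culture diluted 1,000-fold in TSBG (0.5% glucose), washed, exposed 24 h to 2-fold serial dilutions, then peg lid moved to fresh TSBG for 24 h recovery. MBEC = lowest concentration giving no turbidity; at least three independent experiments.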

Staphylococcus aureus [2] = assay: Induction of biofilm eradication of methicillin-resistant Staphylococcus aureus BAA-1707 after 24 hrs by calgary biofilm device method; type: functional; outline: as §1
[3] = test system: Staphylococcus epidermidis; assay: Bactericidal activity against methicillin-resistant Staphylococcus epidermidis ATCC 35984 planktonic cells after 24 hrs by calgary biofilm device method; type: organism-based
Outline: (§2)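 Biofilms grown 24 h at 37 °C on Calgary device pegs from mid-log culture diluted 1,000-fold in TSB + 0.5% glucose; washed pegs challenged 24 h at 37 °C with 2-fold serial dilutions. Challenge medium subcultured into fresh TSBG overnight; MBC = concentration without visible turbidity; at least three independent experiments.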

[4] = Hemolytic activity in human RBC at 200 uM after 1 hr relative to control; type: ADME, cell-based, Erythrocyte; conditions: red blood cells (erythrocytes), read-out: Activity
Outline: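 Human RBCs drawn fresh into EDTA were washed three times in Tris-buffered saline (0.01 M Tris, 0.155 M NaCl, pH 7.2). 2% hRBC suspension was added to compound from DMSO stock, final 200 µM, for 1 h at 37 °C, then centrifuged and supernatant OD405 read. Scaled between DMSO (0%) and Triton X (100%). Three independent experiments.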

Staphylococcus aureus [5] = assay: Bactericidal activity against methicillin-resistant Staphylococcus aureus BAA-44 planktonic cells after 24 hrs by calgary biofilm device method; type: organism-based; outline: as §2
Enterococcus faecium [6] = assay: Induction of biofilm eradication of vancomycin-resistant Enterococcus faecium ATCC 700221 after 24 hrs by calgary biofilm device method; type: functional; outline: as §1
Enterococcus faecium [7] = assay: Bactericidal activity against vancomycin-resistant Enterococcus faecium ATCC 700221 planktonic cells after 24 hrs by calgary biofilm device method; type: organism-based; outline: as §2
Enterococcus faecium [8] = assay: Antibacterial activity against vancomycin-resistant Enterococcus faecium ATCC 700221 after 16 to 18 hrs by broth microdilution method; type: functional
Outline: (§3)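 CLSI broth microdilution in Lysogeny Broth, eleven two-fold dilutions spanning 0.10–100 µM; ~10^5 cells per well from log-phase culture; DMSO vehicle (top 1% v/v). MIC = lowest concentration preventing growth after 16–18 h at 37 °C, supported by OD600; three independent experiments.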

[9] = test system: Mycobacterium tuberculosis; assay: Antibacterial activity against Mycobacterium tuberculosis H37Ra ATCC 25177 after 7 days; type: functional; conditions: H37Ra ATCC 25177, 168 h
Outline: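 M. tuberculosis H37Ra grown two weeks in Middlebrook 7H9, diluted to OD600 0.01; two-fold serial dilutions 0.024–50 µM (streptomycin positive control, 0.16–340 µM); final DMSO 0.5%. Incubated 7 days at 37 °C; MIC = lowest concentration with no growth, OD600 recorded; three independent experiments.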

[10] = test system: Staphylococcus epidermidis; assay: Induction of biofilm eradication of methicillin-resistant Staphylococcus epidermidis ATCC 35984 after 24 hrs by calgary biofilm device method; type: functional; outline: as §1
Staphylococcus aureus [11] = assay: Induction of biofilm eradication of methicillin-resistant Staphylococcus aureus BAA-44 after 24 hrs by calgary biofilm device method; type: functional; outline: as §1
Staphylococcus aureus [12] = assay: Bactericidal activity against methicillin-resistant Staphylococcus aureus BAA-1707 planktonic cells after 24 hrs by calgary biofilm device method; type: organism-based; outline: as §2
Staphylococcus aureus [13] = assay: Bactericidal activity against methicillin-resistant Staphylococcus aureus 2 planktonic cells after 24 hrs by calgary biofilm device method; type: organism-based; outline: as §2
HeLa = assay: Cytotoxicity against human HeLa cells after 24 hrs by LDH release assy; type: cell-based
Outline: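 HeLa cells in DMEM with 10% FBS at 37 °C, 5% CO2, dosed at 70-80% confluence with compound diluted in medium at 25, 50 and 100 µM for 24 h. Supernatant mixed with LDH reaction mixture, 30 min at room temperature, stopped, A490 read. Triton X-100 (2% v/v) as maximal-release control, medium only as no-death control, DMSO as vehicle. Three independent experiments.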

Staphylococcus aureus [14] = assay: Antibacterial activity against methicillin-resistant Staphylococcus aureus BAA-1707 after 16 to 18 hrs by broth microdilution method; type: functional; outline: as §3
[15] = Metal chelating activity assessed as compound-Fe2+ complex formation at 5 mM by UV-vis spectrometry
Outline: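 HP solutions given ammonium iron(II) sulfate hexahydrate; UV-vis scans 300–700 nm in 2 nm steps, λmax 374 nm. Loss of absorbance at 374 nm taken as loss of free hydroxyphenazine and formation of phenazine–iron(II) complex.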

[16] = test system: Staphylococcus epidermidis; assay: Antibacterial activity against methicillin-resistant Staphylococcus epidermidis ATCC 35984 after 16 to 18 hrs by broth microdilution method; type: functional
Staphylococcus aureus [17] = assay: Antibacterial activity against methicillin-resistant Staphylococcus aureus 2 after 16 to 18 hrs by broth microdilution method; type: functional; outline: as §3
[18] = test system: Staphylococcus epidermidis; assay: Induction of biofilm eradication of methicillin-resistant Staphylococcus epidermidis ATCC 35984 at 1 to 10 uM after 24 hrs by live/dead staining-based fluorescence microscopic method; type: functional, organism-based
Outline: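 MRSE 35984 mid-log culture diluted 1:1,000, biofilms grown 24 h at 37 °C in compartment dishes, saline-washed, then treated at 1, 5 and 10 µM in fresh medium for 24 h at 37 °C; DMSO negative control. After saline wash, live/dead stained biofilms imaged by fluorescence microscopy; three independent experiments.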

Staphylococcus aureus [19] = assay: Antibacterial activity against methicillin-resistant Staphylococcus aureus BAA-1707 after 16 hrs by agar diffusion method; type: functional
[20] = Metal chelating activity assessed as compound-copper complex formation by UV-vis spectrometry
[21] = Half life in human serum by LC-MS analysis; type: ADME, cell-free
Outline: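 Human serum pre-warmed to 37 °C, spiked with prodrug from 10 mM DMSO stock plus internal standard, vortexed, then held 1 to 60 min. At each time point, acetonitrile with 0.5% formic acid was added to precipitate proteins. Released active HP was quantified as its ratio to internal standard against standard curves.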

[22] = Stability in lysogeny broth at 37 degC up to 16 hrs by UV-vis spectrophotometric method; type: physicochemical
Outline: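 Compound from 10 mM DMSO stock was added to LB pre-warmed to 37 °C and incubated at 37 °C. At each time point it was extracted with an equal volume of ethyl acetate, and UV-vis spectra were scanned from 200 to 700 nm in 2 nm steps.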

[23] = Selectivity index, ratio of IC50 for human HeLa cells to MIC for methicillin-resistant Staphylococcus aureus BAA-1707; type: toxicity; conditions: read-out: Selectivity Index
Outline: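 HeLa cells in DMEM + 10% FBS, 37 °C, 5% CO2, at 70–80% confluence exposed 24 h to 25, 50 and 100 µM; LDH release read at 490 nm (Triton X-100 2% maximum, medium-only minimum); three independent experiments. Index = HeLa IC50 divided by MRSA BAA-1707 MIC.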

Row | Structure (SMILES) | MBEC (Staphylococcus aureus [1]) | MBEC (Staphylococcus aureus [2]) | MBC [3] | hemolysis at 1 h, 200 µM [4] | MBC (Staphylococcus aureus [5]) | MBEC (Enterococcus faecium [6]) | MBC (Enterococcus faecium [7]) | MIC (Enterococcus faecium [8]) | MIC [9] | MBEC [10] | MBC (Staphylococcus aureus [12]) | MBC (Staphylococcus aureus [13]) | pIC50 (HeLa) | MIC (Staphylococcus aureus [14]) | MIC [16] | MIC (Staphylococcus aureus [17]) | other results
1 | Oc1c(Br)cc(Br)c2nc3ccccc3nc12 | 100 µM | 150 µM | 50 µM (≈ 17.7 µg/mL) | ≤ 1% | 37.5 µM (≈ 13.3 µg/mL) | 9.38 µM | 23.5 µM (≈ 8.32 µg/mL) | 6.25 µM (≈ 2.21 µg/mL) | 25 µM (≈ 8.85 µg/mL) | 100 µM | 18.8 to 37.5 µM (≈ 6.66 to 13.3 µg/mL) | 50 µM (≈ 17.7 µg/mL) | < 4.00 |  |  |  | MBEC (Staphylococcus aureus [11]): 150 µM
2 | Oc1c(Br)cc(Br)c2nc3cc(Cl)ccc3nc12 | 25 µM | 4.69 µM | 6.25 µM (≈ 2.43 µg/mL) | ≤ 1% | 6.25 µM (≈ 2.43 µg/mL) |  |  |  | 3.13 µM (≈ 1.22 µg/mL) | 37.5 µM |  | 6.25 µM (≈ 2.43 µg/mL) | < 4.00 | 0.038 µM (≈ 0.0148 µg/mL) | 0.1 µM (≈ 0.0388 µg/mL) | 0.1 µM (≈ 0.0388 µg/mL) | Activity [15]: Active; Activity [18]: Active; inhibition zone (IZ) (Staphylococcus aureus [19]): 4.25 cm2; Activity [20]: Active
3 | CCc1ccc2nc3c(O)c(Br)cc(Br)c3nc2c1 | 150 µM | 150 µM | 50 µM (≈ 19.1 µg/mL) | 3% | 75 µM (≈ 28.7 µg/mL) |  | 50 µM (≈ 19.1 µg/mL) | 2.35 µM (≈ 0.898 µg/mL) | 6.25 µM (≈ 2.39 µg/mL) | 75 µM | 75 µM (≈ 28.7 µg/mL) | 75 µM (≈ 28.7 µg/mL) | < 4.30 | 0.1 µM (≈ 0.0382 µg/mL) | 0.1 µM (≈ 0.0382 µg/mL) | 0.59 µM (≈ 0.225 µg/mL) | MBEC (Staphylococcus aureus [11]): 75 µM
4 | Cc1cc(C)c2nc3c(Br)cc(Br)c(O)c3nc2c1 |  |  |  | 2.2% |  |  |  | 0.2 µM (≈ 0.0764 µg/mL) | 50 µM (≈ 19.1 µg/mL) |  |  |  | < 4.00 | 0.075 to 0.08 µM (≈ 0.0287 to 0.0306 µg/mL) | 0.1 µM (≈ 0.0382 µg/mL) | 0.3 µM (≈ 0.115 µg/mL) | 
5 | CN[C@H](CC(C)C)C(=O)N[C@H]1C(=O)N[C@@H](CC(N)=O)C(=O)N[C@H]2C(=O)N[C@H]3C(=O)N[C@H](C(=O)N[C@H](C(=O)O)c4cc(O)cc(O)c4-c4cc3ccc4O)[C@H](O)c3ccc(c(Cl)c3)Oc3cc2cc(c3O[C@@H]2O[C@H](CO)[C@@H](O)[C@H](O)[C@H]2O[C@H]2C[C@](C)(N)[C@H](O)[C@H](C)O2)Oc2ccc(cc2Cl)[C@H]1O [VANCOMYCIN] | >2000 µM | >2000 µM | 3 µM (≈ 4.35 µg/mL) | ≤ 1% |  | 150 µM | > 200 µM | > 100 µM |  | >2000 µM | 3.9 µM (≈ 5.65 µg/mL) | 3 µM (≈ 4.35 µg/mL) |  |  |  |  | MBEC (Staphylococcus aureus [11]): >2000 µM
6 | CC1=C(C)C(=O)C(COC(=O)OCOc2c(Br)cc(Br)c3nc4ccccc4nc23)=C(C)C1=O |  | 75 µM | 37.5 µM (≈ 22.1 µg/mL) | ≤ 1% |  | 9.38 µM | 12.5 µM (≈ 7.38 µg/mL) | 9.38 µM (≈ 5.54 µg/mL) |  | 150 µM | 25 µM (≈ 14.8 µg/mL) |  |  | 2.35 µM (≈ 1.39 µg/mL) | 2.35 µM (≈ 1.39 µg/mL) |  | half-life [21]: 6.3 min; Stability [22]: Stable
7 | CC(C)(C)c1ccc2nc3c(O)c(Br)cc(Br)c3nc2c1 | 3.13 µM |  | 6.25 µM (≈ 2.56 µg/mL) | ≤ 1% |  |  | 1.56 µM (≈ 0.64 µg/mL) | 0.1 µM (≈ 0.041 µg/mL) |  | 3.13 µM |  | 3.13 µM (≈ 1.28 µg/mL) | < 4.00 | 0.1 µM (≈ 0.041 µg/mL) | 0.1 µM (≈ 0.041 µg/mL) | 0.1 µM (≈ 0.041 µg/mL) | 
8 | Cc1ccc2nc3c(O)ccc(Br)c3nc2c1 |  |  |  |  |  |  |  | 25 µM (≈ 7.23 µg/mL) | 25 µM (≈ 7.23 µg/mL) |  |  |  | < 4.00 | 12.5 µM (≈ 3.61 µg/mL) | 12.5 µM (≈ 3.61 µg/mL) |  | selectivity ratio [23]: > 8
9 | Cc1ccc2nc3c(Br)cc(Br)c(O)c3nc2c1C |  |  |  |  |  |  |  | > 100 µM |  |  |  |  |  | > 100 µM | > 100 µM |  | Activity [15]: inactive
10 | Oc1c(Br)cc(Br)c2nc3cc(Oc4ccccc4)ccc3nc12 |  |  |  | ≤ 1% | 25 µM (≈ 11.2 µg/mL) |  |  | 0.2 µM (≈ 0.0892 µg/mL) | 6.25 µM (≈ 2.79 µg/mL) |  |  |  | < 4.00 | 0.075 µM (≈ 0.0335 µg/mL) | 0.1 µM (≈ 0.0446 µg/mL) | 0.39 µM (≈ 0.174 µg/mL) | 
11 | CCc1cccc2nc3c(Br)cc(Br)c(O)c3nc12 |  |  |  |  |  |  |  | > 100 µM |  |  |  |  |  | > 100 µM | > 100 µM |  | Activity [15]: inactive; Activity [20]: inactive
12 | CC1=C(C)C(=O)C(COC(=O)OCOc2c(Br)cc(Br)c3nc4cc(Cl)ccc4nc23)=C(C)C1=O |  | 12.5 µM | 12.5 µM (≈ 7.81 µg/mL) | 2.7% |  | 3.13 µM | 3.13 µM (≈ 1.96 µg/mL) | 1.56 µM (≈ 0.974 µg/mL) |  | 25 µM | 6.25 µM (≈ 3.9 µg/mL) |  | < 4.00 | 0.15 µM (≈ 0.0937 µg/mL) |  |  | half-life [21]: 11.4 min; inhibition zone (IZ) (Staphylococcus aureus [19]): 2.86 cm2
